ChEMBL document CHEMBL3596119, “Synthesis and biological characterization of a promising F-18 PET tracer for vesicular acetylcholine transporter” (Bioorg Med Chem, 2015)
pKi: −log10 of the molar value.

How the values were obtained:
[1] = target: Sigma non-opioid intracellular receptor 1 (Cavia porcellus, UniProt Q60492); test: Displacement of (+)-[3H]pentazocine from sigma1 receptor in guinea pig brain membrane homogenates; format: cell membranes
Summary of the method: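 Run on guinea pig brain membrane homogenate (~300 μg protein) with 5 nM (+)-[3H]pentazocine. 10 μM haloperidol defined nonspecific binding. IC50 came from nonlinear regression with a one-site fit.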

[2] = Displacement of [3H]DTG from sigma2 receptor in rat liver membrane homogenates; format: cell membranes
Summary of the method: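 Run on rat liver membrane homogenate (~300 μg protein) with ~5 nM [3H]DTG plus 1 μM (+)-pentazocine to mask σ1 sites. 10 μM haloperidol defined nonspecific binding. IC50 came from nonlinear regression.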

[3] = target: T1, Vesicular acetylcholine transporter (Homo sapiens, UniProt Q16572); test: Displacement of [3H]-vesamicol from human VAChT after 24 hrs by liquid scintillation spectrometry analysis
T1 sequence (Q16572 whole entry): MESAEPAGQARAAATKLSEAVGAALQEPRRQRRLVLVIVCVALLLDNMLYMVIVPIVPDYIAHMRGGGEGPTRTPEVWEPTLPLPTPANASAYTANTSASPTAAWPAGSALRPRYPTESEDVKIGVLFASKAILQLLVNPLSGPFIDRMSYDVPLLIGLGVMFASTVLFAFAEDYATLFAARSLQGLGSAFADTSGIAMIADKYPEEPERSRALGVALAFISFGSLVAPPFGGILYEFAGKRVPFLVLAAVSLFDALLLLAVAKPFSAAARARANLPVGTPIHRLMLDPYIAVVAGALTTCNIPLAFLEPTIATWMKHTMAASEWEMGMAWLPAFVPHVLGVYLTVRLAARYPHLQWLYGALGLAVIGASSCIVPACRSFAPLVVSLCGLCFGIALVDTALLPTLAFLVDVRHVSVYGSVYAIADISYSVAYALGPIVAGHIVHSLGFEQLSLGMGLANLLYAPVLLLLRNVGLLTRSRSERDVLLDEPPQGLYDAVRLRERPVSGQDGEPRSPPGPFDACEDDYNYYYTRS

Sigma non-opioid intracellular receptor 1, sequence (Q60492 whole entry): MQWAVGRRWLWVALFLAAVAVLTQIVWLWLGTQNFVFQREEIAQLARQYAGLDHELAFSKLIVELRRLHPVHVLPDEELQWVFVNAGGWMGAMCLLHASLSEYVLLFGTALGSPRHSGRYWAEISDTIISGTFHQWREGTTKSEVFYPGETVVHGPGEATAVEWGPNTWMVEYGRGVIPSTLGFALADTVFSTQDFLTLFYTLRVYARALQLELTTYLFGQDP

| pKi [2] | SMILES | pKi [1] | pKi [3] |
| --- | --- | --- | --- |
| 5.09 | O=C(c1ccc(OCCOCCF)cc1)C1CCN([C@@H]2Cc3ccccc3C[C@H]2O)CC1 | 5.80 | 9.06 |
| < 5.00 | O=C(c1ccc(OCCOCCOCCF)cc1)C1CCN([C@@H]2Cc3ccccc3C[C@H]2O)CC1 | < 5.00 | 8.91 |
| 6.60 | O=C(c1ccc(F)cc1)c1cccc2c1C[C@@H](N1CCC(c3ccccc3)CC1)[C@H](O)C2 | – | – |
| 5.15 | O=C(c1ccc(F)cc1)C1CCN([C@@H]2Cc3cccc(OCCF)c3C[C@H]2O)CC1 (racemic) | < 5.00 | – |
| 5.11 | O=C(c1ccc(F)cc1)C1CCN(C2Cc3c(cccc3OCCF)CC2O)CC1 (single isomer, unassigned; (+)) | – | – |
| < 5.00 | O=C(c1ccc(F)cc1)C1CCN(C2Cc3c(cccc3OCCF)CC2O)CC1 (single isomer, unassigned; (-)) | – | – |

| SMILES | pKi [2] | pKi [1] | pKi [3] |
| --- | --- | --- | --- |
| O=C(c1ccc(OCCF)cc1)C1CCN([C@@H]2Cc3ccccc3C[C@H]2O)CC1 | 5.72 | 7.88 | 8.76 |
| O=C(c1ccc(F)cc1)C1CCN([C@@H]2Cc3c(O)cccc3C[C@H]2O)CC1 | 5.73 | 5.06 | 8.33 |
| O=C(c1ccc(F)cc1)C1CCN([C@@H]2Cc3cccc(O)c3C[C@H]2O)CC1 | 5.59 | 7.54 | 7.25 |
| O=C(c1ccc(F)cc1)C1CCN([C@@H]2Cc3c(cccc3OCCF)C[C@H]2O)CC1 (racemic) | < 5.00 | 6.09 | – |
| O[C@@H]1CCCC[C@H]1N1CCC(c2ccccc2)CC1 [VESAMICOL] | 6.46 | – | – |
